For orientation: IC50 means the point on the concentration scale where inhibition reaches its midpoint.

In test [1] the target is Poly(ADP-ribose) glycohydrolase (Bos taurus) (UniProt O02776). In words: (§1) The compound was tested for its ability to inhibit bovine thymus polyadenosine diphosphoribose glycohydrolase (bPARG). The essentials:
(§2)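 PARG activity was measured with 10 µM [α-32P]ADP-ribose polymers as substrate and varying inhibitor concentrations, with an inhibitor-free control. Enzyme was 0.25 ng of bovine thymus PARG, purified with a Red-Sepharose step, or 5 ng of rPARG-CF. Runs were done at least in triplicate. IC50 came from a sigmoidal fit of % activity against log[inhibitor].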

For test [2] the target is unchanged. The test can be described thus: (§3) The compound was tested for its ability to inhibit recombinant bovine polyadenosine diphosphoribose glycohydrolase catalytic fragment (rPARG-CF). The method, boiled down:
as §2

Test [3] has as its target T1, Poly(ADP-ribose) glycohydrolase (Bos taurus, UniProt O02776). Described as §3. The method, boiled down: as §2
Test [4] has as its target T1, Poly(ADP-ribose) glycohydrolase. Described as §1. The essentials: as §2

Each structure is given as a SMILES string. “And” between values parts separate entries of the source, which are not always exact repeats. Equal entries are not always repeated. Where only a bound is given, the exact number is not on record here.

T1 sequence (O02776 whole entry): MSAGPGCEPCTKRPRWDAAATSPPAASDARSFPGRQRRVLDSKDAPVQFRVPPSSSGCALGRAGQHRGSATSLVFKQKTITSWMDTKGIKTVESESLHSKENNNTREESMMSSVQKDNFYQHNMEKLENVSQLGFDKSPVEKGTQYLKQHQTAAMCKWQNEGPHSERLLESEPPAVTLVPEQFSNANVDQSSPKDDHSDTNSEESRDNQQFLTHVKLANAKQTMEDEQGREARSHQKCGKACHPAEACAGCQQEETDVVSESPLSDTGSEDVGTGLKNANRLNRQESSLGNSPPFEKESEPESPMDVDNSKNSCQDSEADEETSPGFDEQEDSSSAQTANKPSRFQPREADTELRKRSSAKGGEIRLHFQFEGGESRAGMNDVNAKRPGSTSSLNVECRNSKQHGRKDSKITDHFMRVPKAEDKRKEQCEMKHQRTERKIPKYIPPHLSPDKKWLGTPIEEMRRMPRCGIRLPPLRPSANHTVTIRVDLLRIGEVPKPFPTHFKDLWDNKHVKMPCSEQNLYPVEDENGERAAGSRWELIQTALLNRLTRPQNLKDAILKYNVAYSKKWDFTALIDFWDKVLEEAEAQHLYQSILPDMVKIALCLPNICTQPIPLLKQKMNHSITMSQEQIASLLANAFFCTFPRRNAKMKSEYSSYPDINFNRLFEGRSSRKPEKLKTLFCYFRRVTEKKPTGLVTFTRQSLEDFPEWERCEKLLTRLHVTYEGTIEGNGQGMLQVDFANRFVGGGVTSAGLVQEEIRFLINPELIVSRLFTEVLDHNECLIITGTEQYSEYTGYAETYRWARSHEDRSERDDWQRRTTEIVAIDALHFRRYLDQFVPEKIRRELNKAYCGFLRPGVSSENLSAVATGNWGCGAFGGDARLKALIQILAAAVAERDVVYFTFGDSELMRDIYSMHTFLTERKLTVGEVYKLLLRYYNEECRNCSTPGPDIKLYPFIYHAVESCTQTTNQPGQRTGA
Poly(ADP-ribose) glycohydrolase (Bos taurus), sequence (O02776 whole entry): as above

Consider `Nc1nc(O)c2ncn(C3O[C@H](COP(=O)(O)OP(=O)(O)OCC4NC[C@H](O)[C@@H]4O)[C@@H](O)[C@H]3O)c2n1` (stereo partly drawn), for which the Log IC50 in test [1] is > 3 µM; in test [2], 2.99 µM.

`NCCCCCCNc1nc2c(N)ncnc2n1C1O[C@H](COP(=O)(O)OP(=O)(O)OC[C@H]2NC[C@H](O)[C@@H]2O)[C@@H](O)[C@H]1O` (stereo partly drawn): the IC50 in test [3] is 9.5 µM. In addition, in test [2], the Log IC50 stood at 0.97 µM.

On to `CCCCCCNc1ncnc2c1ncn2C1O[C@H](COP(=O)(O)OP(=O)(O)OCC2NC[C@H](O)[C@@H]2O)[C@@H](O)[C@H]1O` (stereo partly drawn), for which the half-inhibitory concentration (IC50) in test [3] worked out at 510 µM. In test [2], the Log IC50 came out at 2.71 µM.

For the compound `Nc1ncnc2c1nc(NCCCCCCNC(=O)C(F)(F)F)n2C1O[C@H](COP(=O)(O)OP(=O)(O)OC[C@H]2NC[C@H](O)[C@@H]2O)[C@@H](O)[C@H]1O` (stereo partly drawn), in test [3], the IC50 was 570 µM. For the same compound, the Log IC50 in test [2] amounted to 2.75 µM.

Take `Nc1ncnc2c1nc(Sc1ccc(Cl)cc1)n2C1O[C@H](COP(=O)(O)OP(=O)(O)OC[C@H]2NC[C@H](O)[C@@H]2O)[C@@H](O)[C@H]1O` (stereo partly drawn): the half-maximal inhibitory concentration (IC50) in test [3] was found to be 120 µM. In addition, the Log IC50 in test [2] was found to be 2.07 µM.

`[N-]=[N+]=Nc1nc(N)c2ncn(C3O[C@H](COP(=O)(O)OP(=O)(O)OC[C@H]4NC[C@H](O)[C@@H]4O)[C@@H](O)[C@H]3O)c2n1` (stereo partly drawn): the IC50 in test [4] was determined as 290 µM; in test [3], 148 µM. The results for the Log IC50 in test [1] and in test [2] were 2.45 µM and 2.17 µM, respectively.

On to `Nc1nc2c(ncn2C2O[C@H](COP(=O)(O)OP(=O)(O)OCC3NC[C@H](O)[C@@H]3O)[C@@H](O)[C@H]2O)c(=O)[nH]1` (stereo partly drawn), for which the 50% inhibitory concentration (IC50) in test [4] is > 1000 µM; in test [3], 970 µM.

On to `Nc1ncnc2c1ncn2C1O[C@H](COP(=O)(O)OP(=O)(O)OCC2C[C@@H](O)CN2)[C@@H](O)[C@H]1O` (stereo partly drawn) [ADENOSINE DIPHOSPHATE (HYDROXYMETHYL)PYRROLIDINE MONOALCOHOL], for which the IC50 in test [4] turned out to be 3.07 µM; in test [3], 4.2 µM. Further, the Log IC50 in test [1] was found to be 0.48 µM; in test [2], 0.623 µM.

With `[N-]=[N+]=Nc1nc2c(N)ncnc2n1C1O[C@H](COP(=O)(O)OP(=O)(O)OC[C@H]2NC[C@H](O)[C@@H]2O)[C@@H](O)[C@H]1O` (stereo partly drawn), the 50% inhibitory concentration (IC50) was 0.39 µM in test [4] and 0.44 µM in test [3].

As to `Nc1ncnc2c1ncn2[C@@H]1O[C@H](CO[P@](=O)(O)O[P@@](=O)(O)OC[C@H]2NC[C@H](O)[C@@H]2O)[C@@H](O)[C@H]1O` [ADENOSINE DIPHOSPHATE (HYDROXYMETHYL)PYRROLIDINEDIOL], the IC50 in test [4] is 0.33 µM; in test [3], 1.4 µM and 1 µM.

Turning to `Nc1ncnc2c1ncn2C1O[C@H](COP(=O)(O)OP(=O)(O)OCC2CCCN2)[C@@H](O)[C@H]1O` (stereo partly drawn) [ADENOSINE DIPHOSPHATE (HYDROXYMETHYL)PYRROLIDINE], the IC50 came to 19.2 µM in test [4] and 63 µM in test [3]. Besides, the Log IC50 in test [1] was 1.28 µM; in test [2] it was 1.8 µM.

The record behind these values is ChEMBL document CHEMBL1145115, “SAR analysis of adenosine diphosphate (hydroxymethyl)pyrrolidinediol inhibition of poly(ADP-ribose) glycohydrolase” (J Med Chem, 2003).
